Experimental data from ChEMBL document CHEMBL1153963, “Phenanthrene-based tylophorine-1 (PBT-1) inhibits lung cancer cell growth through the Akt and NF-kappaB pathways” (J Med Chem, 2009).
Active and inactive are the calls of the source. No cut-off for these calls is given here.

Experiments:
CL1-0 [1] = assay: Inhibition of TNF-alpha-induced NF-kappaB transcriptional in human CL1-0 cells by luciferase reporter gene assay; assay type: cell-based
Procedure, shortened: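 CL1-0 cells transiently co-transfected with pNF-κB-Luc (0.2 µg) and pSV-β-galactosidase (1 µg) via lipofectamine; after 20 h switched to serum-free medium, pretreated 1 h, then stimulated with TNF-α for 4 h; luciferase normalized to β-galactosidase; n=3 independent transfections, mean ± SD.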

CL1-0 [2] = assay: Decrease in IkappaB protein level in TNF-alpha-stimulated human CL1-0 cells by Western blot; assay type: functional, cell-based
Procedure, shortened: (§1)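 CL1-0 cells serum-starved overnight, pretreated with various drug concentrations, then stimulated with TNF-α for 4 h. Lysates (50 µg) resolved by 10% SDS-PAGE, blotted, probed with specific antibodies in TBS pH 7.5/0.05% Tween 20/5% milk, HRP secondaries, chemiluminescent film detection; a representative blot shown.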

CL1-0 [3] = assay: Decrease in COX2 protein level in TNF-alpha-stimulated human CL1-0 cells by Western blot; assay type: functional, cell-based; procedure, shortened: as §1
[4] = target: T1, Inhibitor of nuclear factor kappa-B kinase subunit alpha (Homo sapiens) (UniProt O15111); assay: Increase in IKKalpha activity in TNF-alpha-stimulated human CL1-0 cells by Western blot; assay type: cell-based
T1 sequence (whole entry): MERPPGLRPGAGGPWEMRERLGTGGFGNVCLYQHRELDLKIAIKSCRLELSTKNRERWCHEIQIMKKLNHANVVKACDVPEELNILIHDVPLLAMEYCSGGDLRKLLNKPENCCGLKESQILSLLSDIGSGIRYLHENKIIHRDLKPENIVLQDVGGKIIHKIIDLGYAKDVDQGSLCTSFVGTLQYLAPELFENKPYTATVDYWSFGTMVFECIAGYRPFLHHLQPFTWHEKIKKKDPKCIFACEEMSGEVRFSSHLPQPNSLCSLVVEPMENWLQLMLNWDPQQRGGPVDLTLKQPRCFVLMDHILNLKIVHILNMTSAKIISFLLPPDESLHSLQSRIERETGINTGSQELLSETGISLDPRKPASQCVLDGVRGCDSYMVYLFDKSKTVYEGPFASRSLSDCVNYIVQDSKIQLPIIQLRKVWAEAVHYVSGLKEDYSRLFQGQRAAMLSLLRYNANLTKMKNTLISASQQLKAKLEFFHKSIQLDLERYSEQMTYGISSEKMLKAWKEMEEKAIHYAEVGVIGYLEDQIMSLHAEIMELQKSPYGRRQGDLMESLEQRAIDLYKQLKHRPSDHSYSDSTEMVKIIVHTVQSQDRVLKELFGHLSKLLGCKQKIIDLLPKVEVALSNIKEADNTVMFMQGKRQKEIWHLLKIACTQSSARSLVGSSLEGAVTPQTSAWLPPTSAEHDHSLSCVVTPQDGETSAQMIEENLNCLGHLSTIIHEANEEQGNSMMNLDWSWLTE
Procedure, shortened: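 CL1-0 (and A549) cells serum-starved overnight, pretreated at various concentrations, then TNF-α stimulated for 4 h; extracts immunoblotted for p-Akt, Akt, IKKα, p-IKKα/β; representative blot shown.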

A549 = assay: Decrease in NF-kappaB1 binding affinity to NF-kappaB response element on COX2 promoter in human A549 cells by chromatin immunoprecipitation assay; assay type: functional, cell-based
Procedure, shortened: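 A549 cells, untreated or treated with drug plus TNF-α for 4 h, cross-linked with 1% formaldehyde (quenched with 0.125 M glycine), lysed, sonicated 12 W for 45 s, immunoprecipitated overnight at 4 °C with anti-RelA, anti-p50 or anti-RelB, collected on protein A/G beads. Cross-links reversed at 65 °C overnight; COX-2 promoter (nt -359 to +106) PCR-amplified 35 cycles, 2% agarose gel, input chromatin as control.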

[5] = Cell cycle arrest in human CL1-0 cells assessed as increase in accumulation at G2/M phase by flow cytometry; assay type: functional, cell-based; conditions: TDE = time-dependent effect
Procedure, shortened: (§2)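 CL1-0 cells seeded at 2×10^5 per 60 mm dish, incubated 24 h, then exposed to various drug concentrations for 2, 6, 12, 16 or 24 h. Harvested cells fixed in cold 70% ethanol at 4 °C for 16 h, treated with RNase A (20 µg/mL, 37 °C, 30 min), stained with propidium iodide (50 µg/mL, 4 °C, 30 min), analysed at once by flow cytometry for phase distribution.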

[6] = Cell cycle arrest in human CL1-0 cells assessed as accumulation at G0/G1 phase after 6 hrs by flow cytometry; assay type: functional, cell-based; procedure, shortened: as §2
[7] = Cell cycle arrest in human CL1-0 cells assessed as accumulation at G0/G1 phase after 16 hrs by flow cytometry; assay type: functional, cell-based; procedure, shortened: as §2
[8] = Cell cycle arrest in human CL1-0 cells assessed as accumulation at S phase after 6 hrs by flow cytometry; assay type: functional, cell-based; procedure, shortened: as §2
[9] = Cell cycle arrest in human CL1-0 cells assessed as accumulation at S phase after 12 hrs by flow cytometry; assay type: functional, cell-based; procedure, shortened: as §2
[10] = Cell cycle arrest in human CL1-0 cells assessed as accumulation at S phase after 16 hrs by flow cytometry; assay type: functional, cell-based; procedure, shortened: as §2
[11] = Cell cycle arrest in human CL1-0 cells assessed as accumulation at G2/M phase after 2 hrs by flow cytometry; assay type: functional, cell-based; procedure, shortened: as §2
[12] = Cell cycle arrest in human CL1-0 cells assessed as accumulation at G2/M phase after 16 hrs by flow cytometry; assay type: functional, cell-based; procedure, shortened: as §2
[13] = Cell cycle arrest in human CL1-0 cells assessed as accumulation at G2/M phase after 24 hrs by flow cytometry; assay type: functional, cell-based; procedure, shortened: as §2
CL1-0 [14] = assay: Effect on cyclin A protein expression in human CL1-0 cells at 0.5 ug/mL after 24 hrs by Western blot; assay type: functional, cell-based
Procedure, shortened: (§3)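 CL1-0 cells exposed to rising concentrations for 24 h, or to 0.5 µg/mL over a time course; 50 µg lysate resolved by 10% SDS-PAGE, blotted, probed with cyclin/CDK-inhibitor antibodies in TBS-Tween/5% milk, HRP secondary, chemiluminescent film detection.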

CL1-0 [15] = assay: Effect on p27 protein expression in human CL1-0 cells at 0.5 ug/mL after 24 hrs by Western blot; assay type: functional, cell-based; procedure, shortened: as §3
CL1-0 [16] = assay: Induction of apoptosis in human CL1-0 cells assessed as PARP1 cleavage by Western blot; assay type: functional, cell-based

Q: What does the source list for `COc1ccc2c(CN3CCC(CO)CC3)cc3cc4c(cc3c2c1)OCO4`?
A: Activity (CL1-0 [1]): Dose-dependent effect; Activity (CL1-0 [2]): Active; Activity (CL1-0 [3]): Active; Activity [4]: Active; Activity (A549): Active; Activity [5]: tde; Activity [6]: 52.5%; Activity [7]: 20.4%; Activity [8]: 15.8%; Activity [9]: 23.9%; Activity [10]: 34.1%; Activity [11]: 25.4%; Activity [12]: 33.6%; Activity [13]: 20.9%; Activity (CL1-0 [14]): inactive; Activity (CL1-0 [15]): inactive; Activity (CL1-0 [16]): Active
